Reference: ChEMBL document CHEMBL4049407, “Positional Scanning Identifies the Molecular Determinants of a High Affinity Multi-Leucine Inhibitor for Furin and PACE4” (J Med Chem, 2017)
Calls of active or inactive are those of the source. No rule for the calls is given here. Peptide text beside a SMILES is read from it. * marks the point of attachment. NH(4-amidinobenzyl) = N=C(N)c1ccc(CN*)cc1

How the values were obtained:
[1] = biological target: T1, Proprotein convertase subtilisin/kexin type 6 (Homo sapiens, UniProt P29122); assay: Inhibition of recombinant human PACE4 expressed in drosophila S2 cells using pyrGlu-Arg-Thr-Lys-Arg-7-amido-4-methylcoumarin as substrate after 60 mins by spectrofluorometry method; format: cell-based
T1 sequence (P29122 whole entry): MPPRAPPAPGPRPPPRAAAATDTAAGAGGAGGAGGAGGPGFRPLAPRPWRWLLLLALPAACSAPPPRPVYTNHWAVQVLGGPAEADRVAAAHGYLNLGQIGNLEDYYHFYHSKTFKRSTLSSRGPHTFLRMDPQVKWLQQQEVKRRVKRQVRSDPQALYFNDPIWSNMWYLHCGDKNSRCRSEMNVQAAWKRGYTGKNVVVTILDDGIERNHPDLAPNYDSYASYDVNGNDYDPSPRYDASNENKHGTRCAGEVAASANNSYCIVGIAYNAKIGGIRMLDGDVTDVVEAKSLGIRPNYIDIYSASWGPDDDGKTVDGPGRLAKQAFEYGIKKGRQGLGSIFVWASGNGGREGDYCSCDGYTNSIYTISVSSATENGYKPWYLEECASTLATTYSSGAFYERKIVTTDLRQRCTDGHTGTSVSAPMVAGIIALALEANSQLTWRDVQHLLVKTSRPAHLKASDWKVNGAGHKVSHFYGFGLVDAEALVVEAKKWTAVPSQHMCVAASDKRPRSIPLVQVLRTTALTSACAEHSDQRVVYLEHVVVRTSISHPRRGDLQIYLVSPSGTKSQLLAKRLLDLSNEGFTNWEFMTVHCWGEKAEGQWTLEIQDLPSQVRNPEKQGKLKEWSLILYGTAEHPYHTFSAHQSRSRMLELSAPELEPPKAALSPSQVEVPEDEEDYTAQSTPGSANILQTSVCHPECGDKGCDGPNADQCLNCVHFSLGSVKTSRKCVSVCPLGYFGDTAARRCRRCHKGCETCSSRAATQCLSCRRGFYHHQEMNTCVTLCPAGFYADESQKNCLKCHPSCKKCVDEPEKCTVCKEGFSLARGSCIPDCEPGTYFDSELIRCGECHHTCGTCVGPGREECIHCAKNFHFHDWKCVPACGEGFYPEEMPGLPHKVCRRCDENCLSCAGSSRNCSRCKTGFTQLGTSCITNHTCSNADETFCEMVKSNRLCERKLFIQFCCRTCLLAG
Procedure, shortened: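 Human recombinant purified PACE4 at 2 units/100 µL (20.18 nM), in 20 mM BisTris pH 6.5, 1 mM CaCl2, 1.8 mg/mL BSA. Substrate 100 µM, KM 4.035 µM. Inhibitor 1 nM to 10 µM; 60 min at 37°C. Fluorescence ex 370 / em 460 nm. Ki by Morrison tight-binding equation; three independent experiments, mean ± SD.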

Furin = Furin (Homo sapiens, UniProt P09958); assay: Inhibition of recombinant human furin expressed in drosophila S2 cells using pyrGlu-Arg-Thr-Lys-Arg-7-amido-4-methylcoumarin as substrate after 60 mins by spectrofluorometry method; format: cell-based
Procedure, shortened: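 Human recombinant purified furin at 2 units/100 µL (0.54 nM), in 100 mM HEPES pH 7.5, 1 mM CaCl2, 1 mM β-mercaptoethanol, 1.8 mg/mL BSA. His-containing peptides run instead in 20 mM BisTris pH 6.5 with the same additives. Substrate 100 µM, KM 5.04 µM. Inhibitor 1 nM to 10 µM; 60 min at 37°C. Fluorescence ex 370 / em 460 nm. Ki by Morrison equation; triplicate experiments, mean ± SD.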

Homo sapiens = species: Homo sapiens; assay: Selectivity index, ratio of Ki for recombinant human furin expressed in drosophila S2 cells to Ki for recombinant human PACE4 expressed in drosophila S2 cells; format: cell-based
Procedure, shortened: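 Ratio Ki(furin)/Ki(PACE4). […] PACE4 buffer was BisTris pH 6.5; furin buffer was HEPES pH 7.5, or BisTris pH 6.5 for His peptides. Ki fitted by Morrison equation from three independent experiments.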

DU-145 = assay: Antiproliferative activity against human DU145 cells assessed as reduction in metabolic activity at 25 to 100 uM after 72 hrs by MTT assay; format: functional, cell-based
Procedure, shortened: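 First-pass MTT screen of each library peptide on DU145 cells (RPMI 1640, 5% FBS, 1500 cells/well, poly-L-lysine plates). Peptides added 24 h after seeding at 25, 50 and 100 µM in fresh serum medium for 72 h. MTT 1 mg/mL for 4 h; 2-propanol HCl solubilisation. Activity normalised to water vehicle. Mean ± SEM of at least two independent experiments.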

Sequence of Furin (P09958 whole entry): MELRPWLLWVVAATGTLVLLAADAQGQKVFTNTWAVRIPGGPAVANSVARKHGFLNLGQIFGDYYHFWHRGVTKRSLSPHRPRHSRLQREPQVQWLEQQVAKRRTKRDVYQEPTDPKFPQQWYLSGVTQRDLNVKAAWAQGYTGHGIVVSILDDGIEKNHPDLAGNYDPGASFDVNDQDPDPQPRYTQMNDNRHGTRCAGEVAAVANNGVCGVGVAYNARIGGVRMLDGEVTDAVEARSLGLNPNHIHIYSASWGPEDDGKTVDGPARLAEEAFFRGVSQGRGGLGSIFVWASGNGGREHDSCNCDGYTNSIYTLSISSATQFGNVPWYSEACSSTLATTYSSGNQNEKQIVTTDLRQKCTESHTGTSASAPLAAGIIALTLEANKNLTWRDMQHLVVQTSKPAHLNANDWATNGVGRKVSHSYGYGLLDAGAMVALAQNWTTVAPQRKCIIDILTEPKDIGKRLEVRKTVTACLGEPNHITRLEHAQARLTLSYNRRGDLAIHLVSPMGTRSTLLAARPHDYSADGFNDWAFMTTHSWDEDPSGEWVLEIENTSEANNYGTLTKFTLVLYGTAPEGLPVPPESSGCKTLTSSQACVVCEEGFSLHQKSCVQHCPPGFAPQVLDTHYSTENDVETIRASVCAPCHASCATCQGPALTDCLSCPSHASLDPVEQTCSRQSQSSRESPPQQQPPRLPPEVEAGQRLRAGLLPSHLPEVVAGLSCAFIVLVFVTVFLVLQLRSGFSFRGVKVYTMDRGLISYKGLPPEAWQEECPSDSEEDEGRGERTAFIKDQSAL

| Ki [1] [nM] | Ki (Furin) [nM] | Structure (SMILES) | Ratio Ki (Homo sapiens) | Activity (DU-145) |
| --- | --- | --- | --- | --- |
| 51 | 23 | CC(=O)N[C@@H](CC(C)C)C(=O)N[C@@H](CCC(=O)O)C(=O)N[C@@H](CC(C)C)C(=O)N[C@@H](CC(C)C)C(=O)N[C@@H](CCCNC(=N)N)C(=O)N[C@H](C(=O)N[C@@H](CCCCN)C(=O)NCc1ccc(C(=N)N)cc1)C(C)C (Ac-LELLRVK-{NH(4-amidinobenzyl)}) | 0.5 | inactive |
| 46 | 38 | CC(=O)N[C@@H](CC(C)C)C(=O)N[C@@H](CC(C)C)C(=O)N[C@@H](CC(C)C)C(=O)N[C@@H](CCC(=O)O)C(=O)N[C@@H](CCCNC(=N)N)C(=O)N[C@H](C(=O)N[C@@H](CCCCN)C(=O)NCc1ccc(C(=N)N)cc1)C(C)C (Ac-LLLERVK-{NH(4-amidinobenzyl)}) | 0.8 | inactive |
| 18 | 12 | CC(=O)N[C@@H](CC(C)C)C(=O)N[C@@H](CC(C)C)C(=O)N[C@@H](CC(C)C)C(=O)NCC(=O)N[C@@H](CCCNC(=N)N)C(=O)N[C@H](C(=O)N[C@@H](CCCCN)C(=O)NCc1ccc(C(=N)N)cc1)C(C)C (Ac-LLLGRVK-{NH(4-amidinobenzyl)}) | 0.7 | inactive |
| 2 | 2.6 | CC(=O)N[C@@H](CC(C)C)C(=O)N[C@@H](CO)C(=O)N[C@@H](CC(C)C)C(=O)N[C@@H](CC(C)C)C(=O)N[C@@H](CCCNC(=N)N)C(=O)N[C@H](C(=O)N[C@@H](CCCCN)C(=O)NCc1ccc(C(=N)N)cc1)C(C)C (Ac-LSLLRVK-{NH(4-amidinobenzyl)}) | 1.3 | inactive |
| 3.7 | 3.4 | CSCC[C@H](NC(=O)[C@H](CC(C)C)NC(=O)[C@H](CC(C)C)NC(=O)[C@H](CC(C)C)NC(C)=O)C(=O)N[C@@H](CCCNC(=N)N)C(=O)N[C@H](C(=O)N[C@@H](CCCCN)C(=O)NCc1ccc(C(=N)N)cc1)C(C)C (Ac-LLLMRVK-{NH(4-amidinobenzyl)}) | 0.9 | inactive |
| 1.7 | 3 | CC(=O)N[C@@H](CC(C)C)C(=O)N[C@@H](CC(C)C)C(=O)N[C@@H](CC(C)C)C(=O)N[C@@H](CC(N)=O)C(=O)N[C@@H](CCCNC(=N)N)C(=O)N[C@H](C(=O)N[C@@H](CCCCN)C(=O)NCc1ccc(C(=N)N)cc1)C(C)C (Ac-LLLNRVK-{NH(4-amidinobenzyl)}) | 1.8 | inactive |
| 1 | 1.7 | CC(=O)N[C@@H](CC(C)C)C(=O)N[C@H](C(=O)N[C@@H](CC(C)C)C(=O)N[C@@H](CC(C)C)C(=O)N[C@@H](CCCNC(=N)N)C(=O)N[C@H](C(=O)N[C@@H](CCCCN)C(=O)NCc1ccc(C(=N)N)cc1)C(C)C)[C@@H](C)O (Ac-LTLLRVK-{NH(4-amidinobenzyl)}) | 1.7 | inactive |
| 2 | 1.5 | CC(=O)N[C@@H](CC(C)C)C(=O)N[C@@H](C)C(=O)N[C@@H](CC(C)C)C(=O)N[C@@H](CC(C)C)C(=O)N[C@@H](CCCNC(=N)N)C(=O)N[C@H](C(=O)N[C@@H](CCCCN)C(=O)NCc1ccc(C(=N)N)cc1)C(C)C (Ac-LALLRVK-{NH(4-amidinobenzyl)}) | 0.8 | inactive |
| 4 | 3 | CC(=O)N[C@@H](CC(C)C)C(=O)N[C@@H](CC(C)C)C(=O)N[C@H](C(=O)N[C@@H](CC(C)C)C(=O)N[C@@H](CCCNC(=N)N)C(=O)N[C@H](C(=O)N[C@@H](CCCCN)C(=O)NCc1ccc(C(=N)N)cc1)C(C)C)C(C)C (Ac-LLVLRVK-{NH(4-amidinobenzyl)}) | 0.8 | inactive |
| 21 | 16.7 | CC(=O)N[C@@H](CC(C)C)C(=O)N[C@@H](CC(C)C)C(=O)NCC(=O)N[C@@H](CC(C)C)C(=O)N[C@@H](CCCNC(=N)N)C(=O)N[C@H](C(=O)N[C@@H](CCCCN)C(=O)NCc1ccc(C(=N)N)cc1)C(C)C (Ac-LLGLRVK-{NH(4-amidinobenzyl)}) | 0.8 | inactive |
| 2 | 3 | CC(=O)N[C@@H](CC(C)C)C(=O)NCC(=O)N[C@@H](CC(C)C)C(=O)N[C@@H](CC(C)C)C(=O)N[C@@H](CCCNC(=N)N)C(=O)N[C@H](C(=O)N[C@@H](CCCCN)C(=O)NCc1ccc(C(=N)N)cc1)C(C)C (Ac-LGLLRVK-{NH(4-amidinobenzyl)}) | 1.5 | inactive |

The next lines start with the compound.

| Structure (SMILES) | Ki [1] [nM] | Ki (Furin) [nM] | Ratio Ki (Homo sapiens) | Activity (DU-145) |
| --- | --- | --- | --- | --- |
| CC(=O)N[C@@H](CC(C)C)C(=O)N[C@@H](CC(C)C)C(=O)N[C@@H](CC(C)C)C(=O)N[C@@H](CCCCN)C(=O)N[C@@H](CCCNC(=N)N)C(=O)N[C@H](C(=O)N[C@@H](CCCCN)C(=O)NCc1ccc(C(=N)N)cc1)C(C)C (Ac-LLLKRVK-{NH(4-amidinobenzyl)}) | 2 | 0.9 | 0.5 | inactive |
| CC(=O)N[C@@H](CC(C)C)C(=O)N[C@@H](CC(C)C)C(=O)N[C@@H](CC(C)C)C(=O)N[C@@H](CCCNC(=N)N)C(=O)N[C@@H](CCCNC(=N)N)C(=O)N[C@H](C(=O)N[C@@H](CCCCN)C(=O)NCc1ccc(C(=N)N)cc1)C(C)C (Ac-LLLRRVK-{NH(4-amidinobenzyl)}) | 0.2 | 0.7 | 3.5 | inactive |
| CC(=O)N[C@@H](CCCCN)C(=O)N[C@@H](CC(C)C)C(=O)N[C@@H](CC(C)C)C(=O)N[C@@H](CC(C)C)C(=O)N[C@@H](CCCNC(=N)N)C(=O)N[C@H](C(=O)N[C@@H](CCCCN)C(=O)NCc1ccc(C(=N)N)cc1)C(C)C (Ac-KLLLRVK-{NH(4-amidinobenzyl)}) | 0.3 | 0.4 | 1.3 | inactive |
| CC(=O)N[C@@H](CC(C)C)C(=O)N[C@@H](CC(C)C)C(=O)N[C@@H](CCCCN)C(=O)N[C@@H](CC(C)C)C(=O)N[C@@H](CCCNC(=N)N)C(=O)N[C@H](C(=O)N[C@@H](CCCCN)C(=O)NCc1ccc(C(=N)N)cc1)C(C)C (Ac-LLKLRVK-{NH(4-amidinobenzyl)}) | 2.2 | 4 | 1.8 | inactive |
| CC(=O)N[C@@H](CC(C)C)C(=O)N[C@@H](CC(C)C)C(=O)N[C@@H](CC(C)C)C(=O)N1CCC[C@H]1C(=O)N[C@@H](CCCNC(=N)N)C(=O)N[C@H](C(=O)N[C@@H](CCCCN)C(=O)NCc1ccc(C(=N)N)cc1)C(C)C (Ac-LLLPRVK-{NH(4-amidinobenzyl)}) | 6 | 4 | 0.7 | inactive |
| CC(=O)N[C@@H](CC(C)C)C(=O)N[C@@H](CC(C)C)C(=O)N[C@@H](CC(C)C)C(=O)N[C@@H](Cc1ccc(O)cc1)C(=O)N[C@@H](CCCNC(=N)N)C(=O)N[C@H](C(=O)N[C@@H](CCCCN)C(=O)NCc1ccc(C(=N)N)cc1)C(C)C (Ac-LLLYRVK-{NH(4-amidinobenzyl)}) | 2 | 3.1 | 1.6 | inactive |
| CC(=O)N[C@@H](CC(C)C)C(=O)N[C@@H](Cc1ccc(O)cc1)C(=O)N[C@@H](CC(C)C)C(=O)N[C@@H](CC(C)C)C(=O)N[C@@H](CCCNC(=N)N)C(=O)N[C@H](C(=O)N[C@@H](CCCCN)C(=O)NCc1ccc(C(=N)N)cc1)C(C)C (Ac-LYLLRVK-{NH(4-amidinobenzyl)}) | 4 | 3 | 0.8 | inactive |
